From ChEMBL document CHEMBL5357082, “Identification and Optimization of Small Molecule Pyrazolopyrimidine TLR7 Agonists for Applications in Immuno-oncology” (ACS Med Chem Lett, 2024)
Active and inactive are the calls of the source. The rule behind the calls is not given here.

Assays:
CT26 [1] = assay: Antitumor activity against syngeneic mouse CT26 cells implanted in ip dosed Balb/cAnNHsd mouse assessed as tumor growth delay administered once a week for 4 weeks in presence of aPD1 antibody and measured twice weekly by digital caliper analysis; assay type: functional, organism-based; settings: dose 0.5-2.5 mg/kg
In short: (§1)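 Syngeneic CT-26 tumors in mice. The TLR7 agonist was given at 0.5 or 2.5 mg/kg weekly for 4 doses (QWx4). It was combined with anti-PD1 antibody at 10 mg/kg IP, every 4 days for 7 doses (Q4Dx7). Tumor growth was followed, including 27 days after compound dosing stopped.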

CT26 [2] = assay: Antitumor activity against syngeneic mouse CT26 cells implanted in Balb/cAnNHsd mouse assessed as complete tumor regression with no relapse at 2.5 mg/kg, ip administered once a week for 4 weeks in presence of aPD1 antibody and measured twice weekly by digital caliper analysis; assay type: functional, organism-based; in short: as §1

## CCC[C@@H](CCO)Nc1nc(N)nc2cnn(Cc3ncc(C4CCN(C5CCOCC5)CC4)cc3OC)c12
CT26 [1]
  Activity: Active
CT26 [2]
  Activity: Active
